Source: publication PMC7090343 (Heliyon, 2020)
Values after ≈ are worked out from the molar mass of the structure shown. Like-named read-outs stand apart in the source and are kept apart here. Marks after values point to notes of the source that are not given here.

What was measured:
human tyrosinase = conditions: ref An et al., 2010, cited from earlier work
[1] = In vitro antioxidation activity; conditions: DPPH assay, mean of three replicates; for EC50 (antioxidation activity), crude and partitioned extracts: Table 1 experiment
Procedure, shortened: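 Five concentrations of test compound or extract were prepared in DMSO. Each was mixed with 0.15 mM DPPH in methanol and held at 25 °C for 30 min, then A517 was read. Ascorbic acid served as reference standard. Antioxidation (%) = [(A control − A sample)/A control] × 100. EC50 came from linear and nonlinear regression of % activity against concentration. Triplicates were used.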

EC50 (antioxidation activity), crude and partitioned extracts [1]	EC50 (antioxidation activity), crude and partitioned extracts ([1]; listed as ascorbic acid) [µg/mL]	EC50 value of pooled fractions after SG60CC ([1]; nonlinear regression, Table 4 experiment)	Compound	Type of inhibition of human tyrosinase (human tyrosinase; for L-DOPA)	Type of inhibition of human tyrosinase (human tyrosinase; for tyrosine)
–	–	–	O=C(O)/C=C/c1ccc(O)cc1 [p-coumaric acid]	competitive	mixed type
89.82^a μg/mL	89.8 (≈ 510 µM)	71.5^a μg/mL	O=C1O[C@H]([C@@H](O)CO)C(O)=C1O [Ascorbic acid, ascorbic acid]	–	–
